Experimental data published in publication PMC5613202 (CPT: Pharmacometrics & Systems Pharmacology, 2017).
Where a SMILES comes first, the peptide text is derived from it. Bridges are numbered along the chain shown (N, C = ends). [ ]: non-standard residue; d: D form. 2Nal = N[C@@H](Cc1ccc2ccccc2c1)C(=O)O; Lys(iPr) = CC(C)NCCCC[C@H](N)C(=O)O

Experiments:
[1] = format: in vivo, human
Outline: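 The analysis used 767 plasma samples from 147 patients given once-daily s.c. doses. Concentrations were measured by validated LC-MS/MS (LLOQ 0.2, ULOQ 100 ng/mL). The data were fitted with a two-compartment nonlinear mixed-effects model with first-order absorption and dose-dependent clearance. Exponential interindividual variability was used, with allometric body-weight scaling to an 80.1-kg subject. The model was built on rich dose-escalation data, then refined with sparse data. Absorption rate was later fixed at 10 h-1.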

blood CD34+ cell counts = format: in vivo, human; details: patients
Outline: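 Pooled data from three open-label trials of once-daily s.c. peptide antagonist. In the dose-escalation trial, patients received 1–30 mg/day, or 2.5 or 20 mg/day, for 28-day cycles with rich sampling. The other two trials gave 20 mg/day with standard-of-care chemotherapy or sunitinib and used sparse sampling. CD34+ counts were measured by flow cytometry. The model was a precursor model with reversible precursor–central transfer and concentration-driven stimulation of mobilisation (Smax, SC50).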

Antidrug antibody = experiment: Antidrug antibody; design: species or system human; details: all patients included in the analysis datasets
Outline: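 Serum was sampled repeatedly before and after starting once-daily s.c. dosing. Qualitative direct ELISA: the test compound was immobilised on the plate to capture antibodies, which were detected with HRP-conjugated goat anti-human IgG, IgM and IgA and a tetramethylbenzidine substrate. Pooled normal human serum served as negative control. Serum from hyperimmunised cynomolgus monkeys, at various dilutions, served as positive control.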

CXCR4 = details: cited from earlier work
[2] = tested on: CXCL12/CXCR4-mediated chemotaxis; details: in vitro; cited from earlier work
[3] = tested on: leukocytes and hematopoietic progenitors; details: rodent and primate models; cited from earlier work
MDA‐MB‐231 breast cancer = MDA‐MB‐231 breast cancer metastatic xenograft model; cited from earlier work
cytochromes = details: preclinical evaluations, no reference given; cited from earlier work
[4] = rats, excretion studies, no reference given; cited from earlier work
[5] = population PK typical value, s.c.

- TVKA, estimates of typical first‐order absorption rate when estimated ([1]; high and poorly estimated, before fixing, s.c.): > 40 h⁻¹
- TVV2/F, typical apparent central volume of distribution ([1]; population PK typical value, 80.1-kg subject, s.c.): 35.0 L
- TVCLmin/F, typical minimum apparent elimination clearance ([1]; population PK typical value, 80.1-kg subject, s.c. once daily, 147 patients): 4.75 L/h
- TVQ/F, typical apparent distribution clearance [1, 5]: 3.74 L/h
- TVV3/F, typical apparent peripheral volume of distribution [1, 5]: 21.9 L
- EC50 (blood CD34+ cell counts; read-out: SC50, LY2510924 concentration at which half of the maximum stimulatory effect is achieved, conversion of 6.87 ng/mL, plasma concentration): 5.78 nM
- patients who developed ADA (Antidrug antibody): None
Compound: CC(C)NCCCC[C@H](NC(=O)[C@H]1CCC(=O)N[C@@H](Cc2ccccc2)C(=O)N[C@@H](Cc2ccc(O)cc2)C(=O)N[C@@H](CCCCNC(C)C)C(=O)N[C@H](CCCNC(=N)N)C(=O)N[C@@H](Cc2ccc3ccccc3c2)C(=O)NCC(=O)N1)C(N)=O [LY2510924] (FY[Lys(iPr)][dR][2Nal]G[dE][Lys(iPr)]-NH2; lactam N-7)
- bV, typical allometric exponent specific to central volume ([1]; population PK, body weight scaling relative to 80.1 kg): 0.948
- SC50, LY2510924 concentration at which half of the maximum stimulatory effect is achieved (blood CD34+ cell counts; PK/PD model typical value, plasma concentration): 6.87 ng/mL
- Smax, maximum stimulatory effect of LY2510924 on CD34+ cell mobilization (blood CD34+ cell counts; PK/PD model typical value, s.c. once daily): 13.1
- CXCR4 agonist properties (CXCR4): does not exhibit any CXCR4 agonist properties
- value observed in chemotaxis inhibition assays [2]: 0.26 nM
- mobilization of leukocytes and hematopoietic progenitors to the blood stream [3]: dose‐ and time‐dependent mobilization
- effect on tumor metastasis (MDA‐MB‐231 breast cancer): inhibit tumor metastasis
- substrate, inhibitor or inducer of cytochromes (cytochromes): not a substrate, an inhibitor, or an inducer of cytochromes
- dose recovered as parent drug in urine [4]: < 40%
